Assay results taken from ChEMBL document CHEMBL2203025, “6,7-Dihydroxy-1-oxoisoindoline-4-sulfonamide-containing HIV-1 integrase inhibitors” (Bioorg Med Chem Lett, 2012).

Legend:
[1] = target: T1, Human immunodeficiency virus type 1 integrase (Human immunodeficiency virus 1, UniProt Q7ZJM1); test: Inhibition of HIV1 recombinant integrase 3' processing activity using [32P]-labeled oligonucleotide a substrate after 30 mins by electrophoretic analysis
Outline: (§1)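 Gel-based IN assay run in vitro with Mg2+ as cofactor. IC50 values were determined separately for the 3'-processing and strand transfer reactions.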

[2] = target: T1, Human immunodeficiency virus type 1 integrase; test: Inhibition of HIV1 recombinant integrase strand transfer activity using [32P]-labeled oligonucleotide a substrate after 30 mins by electrophoretic analysis; outline: as §1
[3] = system: Human immunodeficiency virus 1; test: Ratio of EC50 for HIV1 expressing integrase Y143R mutant to EC50 for HIV1 expressing wild type integrase; format: functional
[4] = Selectivity index, ratio of CC50 for human HOS cells to EC50 for HIV1 expressing wild type integrase; format: toxicity, cell-based; details: read-out: Ratio CC50/EC50
[5] = system: HOS; test: Cytotoxicity against human HOS cells assessed as reduction in ATP level; format: cell-based
[6] = system: Human immunodeficiency virus 1; test: Antiviral activity against HIV1 expressing wild type integrase infected in HOS cells; format: functional, organism-based; details: Human immunodeficiency virus 1, HOS
Outline: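 HOS cells infected with a lentiviral vector carrying wild-type IN; EC50 from the infected cells.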

T1 sequence (Q7ZJM1 whole entry): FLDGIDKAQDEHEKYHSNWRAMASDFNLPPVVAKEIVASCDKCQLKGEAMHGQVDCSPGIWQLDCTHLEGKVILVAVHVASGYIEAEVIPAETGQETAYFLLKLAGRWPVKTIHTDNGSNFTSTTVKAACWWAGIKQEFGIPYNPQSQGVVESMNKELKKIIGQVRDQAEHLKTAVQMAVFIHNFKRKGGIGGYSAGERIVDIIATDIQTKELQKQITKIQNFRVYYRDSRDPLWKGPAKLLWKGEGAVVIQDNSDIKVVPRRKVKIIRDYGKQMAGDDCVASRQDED

CN(C)CCCNS(=O)(=O)c1cc(O)c(O)c2c1CN(Cc1ccc(F)c(Cl)c1)C2=O
IC50 [1]: 15.9 µM
IC50 [2]: 0.24 µM

CN(C)S(=O)(=O)c1c(O)c(O)c(O)c2c1CN(Cc1ccc(F)c(Cl)c1)C2=O
Ratio EC50 [3]: 2
selectivity ratio [4]: 29
IC50 [1]: 7.6 µM
CC50 [5]: 4.6 µM
EC50 [6]: 0.159 µM
IC50 [2]: 0.26 µM

CN(C)S(=O)(=O)c1ccc(-c2c(O)c(O)c3c(c2S(=O)(=O)N(C)C)CN(Cc2ccc(F)c(Cl)c2)C3=O)cc1
Ratio EC50 [3]: 4
selectivity ratio [4]: 21
IC50 [1]: 35.2 µM
CC50 [5]: 2.8 µM
EC50 [6]: 0.132 µM
IC50 [2]: 0.25 µM

Cc1cc2c(c(O)c1O)C(=O)N(Cc1ccc(F)c(Cl)c1)C2
IC50 [1]: > 111 µM
IC50 [2]: 11.5 µM

CCCCc1cc2c(c(O)c1O)C(=O)N(Cc1ccc(F)c(Cl)c1)C2
IC50 [1]: > 111 µM
IC50 [2]: 6.8 µM

CC(C)c1cc2c(c(O)c1O)C(=O)N(Cc1ccc(F)c(Cl)c1)C2
IC50 [1]: > 111 µM
IC50 [2]: 5.4 µM

O=C1c2c(cc(-c3ccccc3)c(O)c2O)CN1Cc1ccc(F)c(Cl)c1
IC50 [1]: > 111 µM
IC50 [2]: 0.87 µM

O=C1c2c(cc(O)c(O)c2O)CN1Cc1ccc(F)c(Cl)c1
IC50 [1]: 36 µM
IC50 [2]: 1.5 µM

CN(C)S(=O)(=O)c1ccc(-c2cc3c(c(O)c2O)C(=O)N(Cc2ccc(F)c(Cl)c2)C3)cc1
IC50 [1]: > 111 µM
IC50 [2]: 0.4 µM

CNS(=O)(=O)c1cc(O)c(O)c2c1CN(Cc1ccc(F)c(Cl)c1)C2=O
Ratio EC50 [3]: 1
selectivity ratio [4]: 108
IC50 [1]: 17.5 µM
CC50 [5]: 4.3 µM
EC50 [6]: 0.04 µM
IC50 [2]: 0.12 µM

CCN(CC)S(=O)(=O)c1cc(O)c(O)c2c1CN(Cc1ccc(F)c(Cl)c1)C2=O
Ratio EC50 [3]: 3
selectivity ratio [4]: 494
IC50 [1]: 9.5 µM
CC50 [5]: 8.4 µM
EC50 [6]: 0.017 µM
IC50 [2]: 0.054 µM

O=C1c2c(O)c(O)cc(S(=O)(=O)NCCCBr)c2CN1Cc1ccc(F)c(Cl)c1
Ratio EC50 [3]: 1
selectivity ratio [4]: 49
IC50 [1]: 14.7 µM
CC50 [5]: 4.6 µM
EC50 [6]: 0.093 µM
IC50 [2]: 0.11 µM

O=C1c2c(O)c(O)cc(S(=O)(=O)NCCN3CCOCC3)c2CN1Cc1ccc(F)c(Cl)c1
IC50 [1]: 30.2 µM
IC50 [2]: 0.32 µM

O=C1c2c(O)c(O)cc(S(=O)(=O)NCCN3CCNCC3)c2CN1Cc1ccc(F)c(Cl)c1
IC50 [1]: 19.3 µM
IC50 [2]: 0.31 µM

O=C1c2c(O)c(O)cc(S(=O)(=O)NCc3ccccn3)c2CN1Cc1ccc(F)c(Cl)c1
IC50 [1]: 23 µM
IC50 [2]: 0.37 µM

CN1CCN(S(=O)(=O)c2cc(O)c(O)c3c2CN(Cc2ccc(F)c(Cl)c2)C3=O)CC1
Ratio EC50 [3]: 1
selectivity ratio [4]: 144
IC50 [1]: 23 µM
CC50 [5]: 6.2 µM
EC50 [6]: 0.043 µM
IC50 [2]: 0.4 µM

NCCN1CCN(S(=O)(=O)c2cc(O)c(O)c3c2CN(Cc2ccc(F)c(Cl)c2)C3=O)CC1
IC50 [1]: 21.2 µM
IC50 [2]: 0.19 µM

O=C1c2c(O)c(O)cc(S(=O)(=O)N3CCOCC3)c2CN1Cc1ccc(F)c(Cl)c1
Ratio EC50 [3]: 2
selectivity ratio [4]: 241
IC50 [1]: 6.8 µM
CC50 [5]: 5.3 µM
EC50 [6]: 0.022 µM
IC50 [2]: 0.047 µM

O=C(O)CNS(=O)(=O)c1cc(O)c(O)c2c1CN(Cc1ccc(F)c(Cl)c1)C2=O
Ratio EC50 [3]: 3
selectivity ratio [4]: 115
IC50 [1]: 11.7 µM
CC50 [5]: 107 µM
EC50 [6]: 0.929 µM
IC50 [2]: 0.08 µM

CN(CC(=O)O)S(=O)(=O)c1cc(O)c(O)c2c1CN(Cc1ccc(F)c(Cl)c1)C2=O
Ratio EC50 [3]: 2
selectivity ratio [4]: 680
IC50 [1]: 6.9 µM
CC50 [5]: 95.2 µM
EC50 [6]: 0.14 µM
IC50 [2]: 0.058 µM

Cc1c(O)c(O)c2c(c1S(=O)(=O)N(C)C)CN(Cc1ccc(F)c(Cl)c1)C2=O
Ratio EC50 [3]: 2
selectivity ratio [4]: 20
IC50 [1]: 49.7 µM
CC50 [5]: 6.3 µM
EC50 [6]: 0.322 µM
IC50 [2]: 2.8 µM

CCCCc1c(O)c(O)c2c(c1S(=O)(=O)N(C)C)CN(Cc1ccc(F)c(Cl)c1)C2=O
Ratio EC50 [3]: 1
selectivity ratio [4]: 2
IC50 [1]: > 111 µM
CC50 [5]: 7 µM
EC50 [6]: 3.8 µM
IC50 [2]: 2.3 µM

CC(C)c1c(O)c(O)c2c(c1S(=O)(=O)N(C)C)CN(Cc1ccc(F)c(Cl)c1)C2=O
selectivity ratio [4]: 3
IC50 [1]: > 111 µM
CC50 [5]: 12.1 µM
EC50 [6]: 3.6 µM
IC50 [2]: 0.19 µM

CC(C)c1c(O)c(O)c2c(c1S(=O)(=O)N1CCOCC1)CN(Cc1ccc(F)c(Cl)c1)C2=O
Ratio EC50 [3]: 4
selectivity ratio [4]: 2
IC50 [1]: > 111 µM
CC50 [5]: 5.9 µM
EC50 [6]: 3.4 µM
IC50 [2]: 0.41 µM

O=C1c2c(ccc(O)c2O)CN1Cc1ccc(F)c(Cl)c1
Ratio EC50 [3]: 1
selectivity ratio [4]: 12
EC50 [6]: 0.447 µM
